Assay outcomes from PubChem.
ERAP1 inh – blocks human ERAP1 aminopeptidase activity | Q9NZ08 | recombinant ERAP1, Leu-AMC fluorescence, 60 min | inhibition, % at 10.7 µM | hit rate 0.15% among 340,000;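 active = mean replicate inhibition of at least 30%, or all replicates individually reaching that 30% level; inactive = mean below 30% and not every replicate reaching it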;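 note: 0% = neutral control wells and 100% = L-leucinethiol positive control wells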
S100A4 inh HTS – inhibitors of human S100A4 binding to myosin IIA peptide; hit rate 0.14% among 360,000; P26447; AID 652163; inhibition, % at 10.7 µM; S100A4/TAMRA-MyoIIA peptide fluorescence polarization;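 active = mean inhibition of at least 70% across replicates, with every replicate also reaching that level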
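Material: human S100A4 monomer with TAMRA-labelled myosin IIA peptide; buffer or medium: HEPES pH 7.2 with CaCl2, KCl, NaCl, DTT, Triton; compound dosing: one concentration per compound; schedule: 5 min incubation before reading; benchmarks: neutral control DMSO, positive control TFP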
Rtt109 Vps75 – C. albicans Rtt109 histone acetyltransferase inhibition | Q5AAJ8 | purified Rtt109/Vps75, ThioGlo CoA-SH fluorescence, 4 h | inhibition, % at 34.9 µM | hit rate 0.16% among 330,000;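 active = inhibition of at least 50% in every replicate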
miR-122 sensor – miR-122 inhibition in Huh7 cells | activation (reporter increase), % at 12.5 µM | hit rate 0.3% among 340,000 | Huh7 miR-122 Renilla luciferase sensor, 48 h; neutral wells = 0, positive control = 100 | AID 602342;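 active = mean replicate activation score at least 90 and every replicate individually at or above 90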;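 note: higher luciferase means less miR-122 activity so hits act as miR-122 inhibitors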
AF4-AF9 inh – blocks AF4 peptide binding to human AF9; P42568; AlphaScreen, biotin-AF4 peptide binding to FLAG-AF9; inhibition, % at 10 µM; hit rate 0.47% among 350,000;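 active = every replicate reaching a set inhibition limit, whatever the replicate mean, cut at about 25% in these data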;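 note: 0% = plate neutral control median and 100% = total signal loss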
Target sequence (P42568 whole entry, looked up): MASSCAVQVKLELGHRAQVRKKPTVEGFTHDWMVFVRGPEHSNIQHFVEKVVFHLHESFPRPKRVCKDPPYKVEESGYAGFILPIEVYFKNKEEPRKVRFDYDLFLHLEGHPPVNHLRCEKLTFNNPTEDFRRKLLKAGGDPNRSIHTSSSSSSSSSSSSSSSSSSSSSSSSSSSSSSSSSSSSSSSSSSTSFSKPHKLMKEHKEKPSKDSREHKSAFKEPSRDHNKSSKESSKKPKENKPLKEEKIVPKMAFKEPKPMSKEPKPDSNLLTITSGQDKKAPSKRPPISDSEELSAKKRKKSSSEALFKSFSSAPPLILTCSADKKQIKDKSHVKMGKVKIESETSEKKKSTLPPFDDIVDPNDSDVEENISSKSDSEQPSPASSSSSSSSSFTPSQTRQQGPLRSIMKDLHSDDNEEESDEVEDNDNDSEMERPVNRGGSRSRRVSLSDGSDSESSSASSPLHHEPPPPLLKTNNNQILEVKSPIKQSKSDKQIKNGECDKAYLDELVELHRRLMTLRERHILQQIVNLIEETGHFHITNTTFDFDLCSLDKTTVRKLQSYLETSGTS
* = called active by the depositor; ? = inconclusive; nt = no result shown; + = active, no number; ! = not active in a repeat; [ ] = another dose, or the depositor's remark. The list is not random: actives were taken first. Their share in the collection is about 0.86%.

SMILES	ERAP1 inh	S100A4 inh HTS	Rtt109 Vps75	miR-122 sensor	AF4-AF9 inh
COc1ccc(-c2sc(Nc3ccccc3)n[n+]2-c2ccccc2)cc1Br	0	4	6	6	-6
COc1ccc(CN(C)C[C@@H]2OCCCC[C@@H](C)Oc3ccc(NC(=O)Nc4ccc5c(c4)OCO5)cc3C(=O)N([C@@H](C)CO)C[C@@H]2C)cc1	-2	4	nt	-12[16.7 µM]	4
COc1ccc2c3c([nH]c2c1)[C@H](CO)N(C(=O)Nc1ccc(F)cc1)CC31CCN(Cc2cc(F)ccc2F)CC1	-1	-8	nt	nt	3
C[C@H](CO)N1C[C@H](C)[C@H](CN(C)S(=O)(=O)c2cn(C)cn2)OCCCC[C@H](C)Oc2ccc(NC(=O)Nc3ccc(C(F)(F)F)cc3)cc2C1=O	nt	nt	nt	-11[16.7 µM]	nt
COc1cccc(C(=O)Oc2ccc(/C=N/Nc3ccc(C(=O)O)cc3)cc2OC)c1	-1	1	18	2	10
CN(CCc1ccccc1)C(=O)c1ccc(NC(=O)Cc2ccc(NC(=O)C3CCN(C(=O)C4CCC4)CC3)cc2)cc1	-1	-2	2	0	28*
CN1CCN(C2=C(NS(=O)(=O)c3cccs3)C(=O)c3ccccc3C2=O)CC1	-4	22	-13	-7	10
O=C(CN(C1CCCCC1)S(=O)(=O)c1ccc(F)cc1)Nc1ccc2c(c1)OCO2	nt	nt	18	247*	nt
CCCCNS(=O)(=O)c1ccc(NC(=O)Cc2ccccc2[N+](=O)[O-])cc1	0	1	53*	nt	-5
Cc1cccc(Nc2nc(-c3ccc(O)c(O)c3)cs2)n1	-1	1	6	-13	26*
O=C(Nc1ccc2c(c1)OCO2)N[C@@H]1CC[C@@H](CCNC(=O)C2CCCC2)O[C@H]1CO	4	90*	nt	19[16.7 µM]	-9
Cc1noc(C)c1S(=O)(=O)N(C)C[C@@H]1Oc2c(NC(=O)C3CCCCC3)cccc2C(=O)N([C@H](C)CO)C[C@@H]1C	4	4	nt	197*[16.7 µM]	-30
COc1ccc(Nc2ccnc3ccccc23)cc1	nt	nt	25	1	nt
CC(=O)Nc1ccc2c(c1)n(C)c(=O)n2C	nt	nt	-2	nt	nt
CCNC(=O)[C@H]1[C@H](CO)[C@H]2Cn3c(ccc(-c4ccc(F)cc4)c3=O)[C@@H]1N2C	8	138*	nt	32[16.7 µM]	-2
CCCNC(=O)N(C)C[C@@H]1Oc2ncc(-c3ccncc3)cc2C(=O)N([C@H](C)CO)C[C@@H]1C	33*!	5	nt	-2	-3
CCC(=O)N1[C@@H]2c3ccc(/C=C/c4ccccc4)c(=O)n3C[C@H]1[C@H](CO)[C@H]2C(=O)N(C)C	38*	-5	nt	-1[16.7 µM]	-1
O=C(C[C@@H]1CC[C@H](NC(=O)CC2CC2)[C@H](CO)O1)NCc1ccccc1	nt	21	nt	nt	nt
CCN(CC)Cc1c(C(=O)N/N=C/c2ccncc2)nnn1-c1nonc1N	nt	4	10	-6	-3
COc1cc(S(=O)(=O)Nc2ccccc2N2CCCCC2)ccc1NC(C)=O	0	2	-1	111*	3
Cc1ccc(NC(=S)NCc2ccc(F)cc2)cc1	-5	-8	-17	106*	nt
C[C@H](CO)N1C[C@H](C)[C@@H](CN(C)S(=O)(=O)c2ccc(Cl)cc2)OCCCC[C@H](C)Oc2ccc(NS(C)(=O)=O)cc2C1=O	0	-13	nt	7[16.7 µM]	1
COc1cc(CN2CC3(CN(C(C)=O)C3)c3c([nH]c4cc(OC)ccc34)[C@H]2CO)cc(OC)c1	nt	nt	nt	nt	1
C[C@H](CO)N1C[C@H](C)[C@H](CN(C)Cc2ccc(C(=O)Nc3ccccc3N)cc2)Oc2ccc(NC(=O)Nc3ccccc3)cc2C1=O	-3	-3	nt	39[16.7 µM]	-4
CCCCn1c2c(c(=N)c3c1CCC3)CCC2	nt	nt	5	nt	nt
SMILES	ERAP1 inh	S100A4 inh HTS	Rtt109 Vps75	miR-122 sensor	AF4-AF9 inh
CCCNC(=O)N1CC2(CN(Cc3cccc(OC)c3)C2)c2c([nH]c3cc(OC)ccc23)[C@@H]1CO	8	9	nt	nt	32*
CCOCCOC(=O)c1[nH]c2c(c1C)C(=O)CC(c1ccccc1)C2 (stereo unspecified)	-1	-3	9	86	3
O=C1C=C(N2CCOCC2)c2cccc3cccc1c23	13	83*	nt	nt	8
COc1ccc2c3c([nH]c2c1)[C@H](CO)N(S(C)(=O)=O)CC31CN(CC2CCOCC2)C1	0	102*	nt	nt	-5
COc1ccccc1OCC(O)Cn1c(=N)n(Cc2ccccc2)c2ccccc21 (stereo unspecified)	nt	nt	7	6	nt
C[C@@H]1CN([C@H](C)CO)C(=O)c2cc(NC(=O)C3CC3)ccc2O[C@@H]1CN(C)C(=O)Nc1ccc2c(c1)OCO2	-3	103*	nt	2[16.7 µM]	-5
O=C(N1CCCCC1)C1(S(=O)(=O)c2ccccc2)CC=CC1	4	4	1	-6	44*
Cc1ccccc1OCC(=O)Nc1ccc(S(=O)(=O)N2CCCC2)cc1	0	114*	9	nt	1
CN1OC[C@@H]2CN(Cc3ccc4c(c3)OCO4)[C@H](c3ccc(N4CCCCC4)cc3)C[C@@H]21	-7	-19	nt	0	33*
CCOc1ccc(NC(=O)CSc2ncc(-c3ccc(F)cc3)n2Cc2ccco2)cc1	1	-2	31	nt	39*
Cc1ccc(S(=O)(=O)Nc2ccc(-n3cnnn3)cc2)c(C)c1	1	-7	3	149*	1
CN1c2ccc(C3=CCCCC3)cc2[C@@H]2[C@@H](CCN2C(=O)C2CCCCC2)[C@@H]1CO	nt	4	nt	nt	?
CN1CCN(CCCNC(=O)c2ccc(/C=C3\Sc4ccccc4N(Cc4ccc(F)cc4)C3=O)cc2)CC1	1	2	34	-10	22
CN1CCN(C2=C(NS(=O)(=O)c3ccccc3)C(=O)c3ccccc3C2=O)CC1	nt	nt	6	nt	nt
COc1cccc(-c2cnc3c(NC=O)cc(-c4ccc(N5CCN(C)CC5)cc4)cn23)c1	-3	-3	nt	5	35*
COc1ccccc1/C=C/c1ccc2cccc(O)c2n1	-2	-6	1	34	27*
CCOC(=O)C[n+]1ccc2c([nH]c3ccccc32)c1C	51*	-6	0	-1	-2
C[C@H](CO)N1C[C@H](C)[C@@H](CN(C)S(=O)(=O)c2cn(C)cn2)Oc2ccc(NC(=O)C3CCCCC3)cc2CC1=O	-1	15	nt	-2[16.7 µM]	-2
COc1ccccc1-c1cnc(C(O)c2cc(Cl)cc(Cl)c2)[nH]1 (stereo unspecified)	1	1	nt	7	3
